# BindingDB's records for doi:10.1039/c1md00059d (Centre National De La Recherche Scientifique, 2011)
# Target: T1, Vitamin D3 receptor A (Danio rerio, UniProt Q9PTN2)
# T1 sequence (Q9PTN2 whole entry): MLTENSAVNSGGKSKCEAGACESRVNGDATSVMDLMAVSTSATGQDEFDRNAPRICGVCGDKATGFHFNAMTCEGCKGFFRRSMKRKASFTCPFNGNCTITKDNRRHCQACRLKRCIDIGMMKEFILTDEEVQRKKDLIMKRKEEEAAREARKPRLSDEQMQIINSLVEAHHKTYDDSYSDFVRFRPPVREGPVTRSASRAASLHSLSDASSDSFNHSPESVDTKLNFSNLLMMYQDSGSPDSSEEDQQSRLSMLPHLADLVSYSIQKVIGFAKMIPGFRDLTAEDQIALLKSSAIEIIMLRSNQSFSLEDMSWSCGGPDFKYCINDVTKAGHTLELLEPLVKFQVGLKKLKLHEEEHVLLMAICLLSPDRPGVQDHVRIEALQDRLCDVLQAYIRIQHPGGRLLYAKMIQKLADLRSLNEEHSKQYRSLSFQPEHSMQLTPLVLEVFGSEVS
# Assay: Agonist activity at zebrafish VDR LBD assessed as binding affinity to TAMRA-labeled SRC-1 peptide by fluorescence anisotropy assay
# How it was run: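 Titrations were run in the presence of ligand, and peptide recruitment was monitored by fluorescence anisotropy to derive kd.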
row,Kd [nM],Compound
1,1800,[2H]C([2H])([2H])C(O)(CCC[C@@H](CC#CC(O)(C(F)(F)F)C(F)(F)F)[C@H]1CC[C@H]2/C(=C/C=C3C[C@H](O)C[C@@H](O)C3)CCC[C@]12C)C([2H])([2H])[2H]
2,3300,C=C1/C(=C\C=C2/CCC[C@]3(C)[C@@H](C(CCCC(C)(C)O)CCCC(C)(C)O)CC[C@@H]23)C[C@H](O)C[C@H]1O
3,1800,[2H]C([2H])([2H])C(O)(CCC[C@H](CC#CC(O)(C(F)(F)F)C(F)(F)F)[C@H]1CC[C@H]2/C(=C/C=C3C[C@H](O)C[C@@H](O)C3)CCC[C@]12C)C([2H])([2H])[2H]
